Results reported in article PMC9303465 (Hematological Oncology, 2022).

Experiment: Population PK analysis of venetoclax in AML patients
Assay type: in vivo
Method in brief: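 Plasma PK data were pooled from five studies: 771 R/R or treatment-naïve AML patients given ≥1 dose, with daily ramp-up to 400–1200 mg QD. Fitted by nonlinear mixed-effects modelling (FOCE-INT), using a prior CLL/SLL/NHL/healthy-volunteer model as informative priors. Race, azacitidine, decitabine and LDAC were tested stepwise (forward α=0.01, backward α=0.001) as multiplicative factors on CL/F, Vd/F and bioavailability. Validated by pcVPC (500 replicates); AUCss was taken from the planned dose.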

## CC1(C)CCC(CN2CCN(c3ccc(C(=O)NS(=O)(=O)c4ccc(NCC5CCOCC5)c([N+](=O)[O-])c4)c(Oc4cnc5[nH]ccc5c4)c3)CC2)=C(c2ccc(Cl)cc2)C1 [Venetoclax]
Asian patients
  Median exposure (AUCss) at 400 mg venetoclax: 1.85 µg·days/mL
Asian vs non-Asian AML patients
  higher relative bioavailability in Asian than non‐Asian patients: 67%
Non‐Asian patients
  Median exposure (AUCss) at 400 mg venetoclax: 1.11 µg·days/mL
P‐gp inhibitors, mild CYP3A inhibitors, azacitidine, decitabine, or LDAC
  effect of co-administration on venetoclax CL/F: no effect
Azacitidine co-administration
  increase of venetoclax Vd/F with azacitidine: 24%
co-administered moderate CYP3A inhibitors
  decrease of venetoclax CL/F by moderate CYP3A inhibitors: 19%
co-administered strong CYP3A inhibitors
  decrease of venetoclax CL/F by strong CYP3A inhibitors: 83%
sex, mild to moderate hepatic impairment, mild to severe renal impairment, age, body weight
  effect of covariates on venetoclax exposure: did not appear to have any effect
